The text below walks through data of ChEMBL document CHEMBL3526048, “In vitro metabolism of rivoglitazone, a novel peroxisome proliferator-activated receptor γ agonist, in rat, monkey, and human liver microsomes and freshly isolated hepatocytes” (Drug Metab Dispos, 2011).

What all share (type): ADME
Data set [1] concerns Liver microsome. The data set is described as follows: Drug metabolism in human liver microsomes assessed as formation of 2-hydroxy-3-(4-((6-methoxy-1-methyl-1H-benzo[d]imidazol-2-yl)methoxy)phenyl)propanamide at 20 uM after 2 hrs by radio-HPLC/LC-MS/MS analysis in presence of NADPH-generating system and NADPH-generating system/SAM. (Liver microsomes are vesicles of endoplasmic reticulum, rich in cytochrome P450 enzymes.)

Data set [2] deals with Liver microsome. The data set is described as follows: Drug metabolism in human liver microsomes assessed as formation of 2-mercapto-3-(4-((6-methoxy-1-methyl-1H-benzo[d]imidazol-2-yl)methoxy)phenyl)propanoic acid at 20 uM after 2 to 4 hrs by radio-HPLC/LC-MS/MS analysis in presence of UDPGA, UDPGA/SAM and NADPH-generating system.
Data set [3] has as its system Liver microsome. Kind of data set: Drug metabolism in human liver microsomes assessed as formation of 3-(4-((6-methoxy-1-methyl-1H-benzo[d]imidazol-2-yl)methoxy)phenyl)-2-(methylthio)propanamide at 20 uM after 2 hrs by radio-HPLC/LC-MS/MS analysis in presence of NADPH-generating system/SAM.
A further data set deals with Cytochrome P450 3A4 (Homo sapiens, UniProt P08684). The data set is described as follows: Activity of human CYP3A4 expressed in microsomes isolated from baculovirus infected insect cell assessed as enzyme-mediated 5-hydroxy-5-(4-((6-methoxy-1-methyl-1H-benzo[d]imidazol-2-yl)methoxy)benzyl)thiazolidine-2,4-dione formation at 20 uM after 2 hrs by radio-HPLC/LC-MS/MS analysis in presence of NADPH-generating system and NADPH-generating system/SAM.
Sequence of Cytochrome P450 3A4 (P08684 whole entry): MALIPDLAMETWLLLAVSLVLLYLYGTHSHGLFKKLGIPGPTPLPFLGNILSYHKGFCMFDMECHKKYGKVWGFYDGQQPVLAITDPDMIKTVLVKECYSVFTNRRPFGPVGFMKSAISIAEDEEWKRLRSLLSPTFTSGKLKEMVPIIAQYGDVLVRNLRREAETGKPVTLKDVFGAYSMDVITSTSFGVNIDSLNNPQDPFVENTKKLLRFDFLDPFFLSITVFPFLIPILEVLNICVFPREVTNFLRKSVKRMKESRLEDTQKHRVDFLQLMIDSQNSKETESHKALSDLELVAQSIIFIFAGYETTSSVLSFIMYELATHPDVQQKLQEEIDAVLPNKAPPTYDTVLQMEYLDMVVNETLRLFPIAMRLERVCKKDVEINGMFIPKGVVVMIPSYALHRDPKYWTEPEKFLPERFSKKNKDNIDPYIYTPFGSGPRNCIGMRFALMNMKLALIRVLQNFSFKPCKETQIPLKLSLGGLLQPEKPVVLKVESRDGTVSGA

A further data set deals with T1, Cytochrome P450 2C8 (Homo sapiens, UniProt P10632).
T1 sequence (P10632 whole entry): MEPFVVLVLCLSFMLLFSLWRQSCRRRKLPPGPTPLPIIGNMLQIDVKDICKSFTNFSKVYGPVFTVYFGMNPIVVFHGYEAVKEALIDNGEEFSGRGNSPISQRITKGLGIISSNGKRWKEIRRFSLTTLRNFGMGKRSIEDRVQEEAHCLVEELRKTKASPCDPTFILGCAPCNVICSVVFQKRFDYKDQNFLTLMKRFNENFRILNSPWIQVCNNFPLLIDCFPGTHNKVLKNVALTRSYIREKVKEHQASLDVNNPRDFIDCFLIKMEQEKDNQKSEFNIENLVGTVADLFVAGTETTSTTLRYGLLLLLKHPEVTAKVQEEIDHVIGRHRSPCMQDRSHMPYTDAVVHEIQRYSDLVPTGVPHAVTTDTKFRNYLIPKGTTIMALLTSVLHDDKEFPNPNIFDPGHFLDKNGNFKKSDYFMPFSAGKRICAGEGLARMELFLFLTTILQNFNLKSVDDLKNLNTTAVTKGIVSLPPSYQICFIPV
Kind of data set: Activity of human CYP2C8 expressed in microsomes isolated from baculovirus infected insect cell assessed as enzyme-mediated 5-(4-((6-hydroxy-1-methyl-1H-benzo[d]imidazol-2-yl)methoxy)benzyl)thiazolidine-2,4-dione formation at 20 uM after 2 hrs by radio-HPLC/LC-MS/MS analysis in presence of NADPH-generating system and NADPH-generating system/SAM. Summed up: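 Baculovirus/insect-cell microsomes expressing single human CYPs, 1 mg/ml protein, with 50 mM potassium phosphate (pH 7.4) or 100 mM Tris-HCl (pH 7.5). NADPH-generating system: 2 mM NADP⁺, 20 mM glucose 6-phosphate, 2 units/ml G6PDH, 10 mM MgCl₂. [¹⁴C]rivoglitazone at 20 μM, 2 h at 37°C with shaking. Control used insect-cell control supersomes. Stopped with acetonitrile; supernatant concentrated under nitrogen; metabolites analysed by radio-HPLC, LC-MS and LC-MS/MS.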

In data set [4] the target is T2, UDP-glucuronosyltransferase 2B7 (Homo sapiens, UniProt P16662).
T2 sequence (P16662 whole entry): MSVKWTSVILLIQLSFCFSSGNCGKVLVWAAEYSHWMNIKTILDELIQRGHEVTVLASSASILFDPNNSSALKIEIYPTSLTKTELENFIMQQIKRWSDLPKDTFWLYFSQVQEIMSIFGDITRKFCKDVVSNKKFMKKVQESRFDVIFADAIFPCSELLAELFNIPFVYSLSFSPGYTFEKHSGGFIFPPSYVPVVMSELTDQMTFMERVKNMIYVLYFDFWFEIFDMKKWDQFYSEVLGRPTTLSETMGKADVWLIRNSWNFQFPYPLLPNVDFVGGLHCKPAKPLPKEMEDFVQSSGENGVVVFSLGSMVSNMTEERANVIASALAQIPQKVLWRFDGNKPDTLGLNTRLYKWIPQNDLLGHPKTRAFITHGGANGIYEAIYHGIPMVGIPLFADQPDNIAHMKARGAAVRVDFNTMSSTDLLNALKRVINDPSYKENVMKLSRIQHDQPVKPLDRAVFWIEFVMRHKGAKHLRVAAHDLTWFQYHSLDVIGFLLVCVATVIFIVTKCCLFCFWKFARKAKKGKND
The data set is described as follows: Activity of human UGT2B7 expressed in microsomes isolated from baculovirus infected insect cell assessed as enzyme-mediated 2-amino-3-((1-carboxy-2-(4-((6-methoxy-1-methyl-1H-benzo[d]imidazol-2-yl)methoxy)phenyl)ethyl)disulfanyl)propanoic acid formation at 20 uM after 4 hrs by radio-HPLC/LC-MS/MS analysis in presence of UDPGA and UDPGA/SAM.

A further data set concerns the target T3, Cytochrome P450 1A2 (Homo sapiens, UniProt P05177).
T3 sequence (P05177 whole entry): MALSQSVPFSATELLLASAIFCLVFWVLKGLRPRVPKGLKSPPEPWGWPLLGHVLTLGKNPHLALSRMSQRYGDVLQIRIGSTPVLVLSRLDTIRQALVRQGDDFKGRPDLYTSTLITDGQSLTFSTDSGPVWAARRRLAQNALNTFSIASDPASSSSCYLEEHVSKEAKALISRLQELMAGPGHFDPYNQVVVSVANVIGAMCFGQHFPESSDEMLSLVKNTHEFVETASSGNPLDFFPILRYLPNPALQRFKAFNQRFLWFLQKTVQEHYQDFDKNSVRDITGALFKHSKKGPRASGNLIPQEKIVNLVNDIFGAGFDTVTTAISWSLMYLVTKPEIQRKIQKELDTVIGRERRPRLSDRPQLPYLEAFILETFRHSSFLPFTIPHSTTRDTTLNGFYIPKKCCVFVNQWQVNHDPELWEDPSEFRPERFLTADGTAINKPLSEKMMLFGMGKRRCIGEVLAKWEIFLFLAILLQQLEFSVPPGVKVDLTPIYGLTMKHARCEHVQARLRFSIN
Kind of data set: Activity of human CYP1A2 expressed in microsomes isolated from baculovirus infected insect cell assessed as enzyme-mediated (2S,3S,4S,5R,6R)-3,4,5-trihydroxy-6-(5-(4-((6-methoxy-1-methyl-1H-benzo[d]imidazol-2-yl)methoxy)benzyl)-2,4-dioxothiazolidin-3-yl)tetrahydro-2H-pyran-2-carboxylic acid formation at 20 uM after 2 hrs by radio-HPLC/LC-MS/MS analysis in presence of UDPGA and UDPGA/SAM.

The target of another data set is Cytochrome P450 3A5 (Homo sapiens, UniProt P20815). The data set is described as follows: Activity of human CYP3A5 expressed in microsomes isolated from baculovirus infected insect cell assessed as enzyme-mediated (2S,3S,4S,5R,6R)-6-((1-carboxy-2-(4-((6-methoxy-1-methyl-1H-benzo[d]imidazol-2-yl)methoxy)phenyl)ethylthio)carbonylamino)-3,4,5-trihydroxytetrahydro-2H-pyran-2-carboxylic acid formation at 20 uM after 2 hrs by radio-HPLC/LC-MS/MS analysis in presence of NADPH-generating system/SAM.
Sequence of Cytochrome P450 3A5 (P20815 whole entry): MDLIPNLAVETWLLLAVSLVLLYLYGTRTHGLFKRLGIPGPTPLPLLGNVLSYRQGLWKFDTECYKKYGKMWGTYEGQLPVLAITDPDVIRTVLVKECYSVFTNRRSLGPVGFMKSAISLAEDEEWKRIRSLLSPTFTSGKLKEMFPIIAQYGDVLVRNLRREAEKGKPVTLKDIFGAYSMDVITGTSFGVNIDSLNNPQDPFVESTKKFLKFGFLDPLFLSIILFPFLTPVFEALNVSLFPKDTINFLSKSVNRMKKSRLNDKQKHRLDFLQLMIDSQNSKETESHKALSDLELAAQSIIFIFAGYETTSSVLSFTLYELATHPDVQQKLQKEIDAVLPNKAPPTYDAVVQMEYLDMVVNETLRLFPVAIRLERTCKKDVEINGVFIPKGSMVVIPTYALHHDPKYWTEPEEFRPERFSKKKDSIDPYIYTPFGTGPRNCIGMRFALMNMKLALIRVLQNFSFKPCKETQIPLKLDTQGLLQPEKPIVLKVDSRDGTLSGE

On to `COc1ccc2nc(COc3ccc(C[14CH]4SC(=O)NC4=O)cc3)n(C)c2c1.Cl` (racemic), for which the Drug metabolism entry with Liver microsome [1] was “metabolite_detected”; in the data set on Liver microsome [2], “metabolite_detected”; in the data set with Liver microsome [3] it was “metabolite_detected”; on Cytochrome P450 3A4, “metabolite_detected”; at Cytochrome P450 2C8 it was “metabolite_detected”; in data set [4] it was “metabolite_not_detected”. Also, the Drug metabolism result on Cytochrome P450 1A2 and on Cytochrome P450 3A5 was “metabolite_not_detected” in each case.
